A word on the IC50: it is the concentration that inhibits the measured activity by half.

A value given as a limit tells only on which side of the number the result lay.

The values that follow come from ChEMBL document CHEMBL1147824, “Synthesis, biological activity, and DNA-damage profile of platinum-threading intercalator conjugates designed to target adenine” (J Med Chem, 2006).

In experiment [1] the test system is NCI-H460. The experiment is described as follows: Cytotoxicity against human H460 cell line by MTS assay. It is filed as functional, cell-based. The procedure, abridged: (§1)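 Cells kept at 37 °C in humidified 5% CO2/95% air and seeded at 700 cells/well (H460) or 27 500 cells/well (HL-60). Log-phase cells were exposed in triplicate to serial drug dilutions for 72 h; stocks in DMSO, PBS or DMF, final organic solvent under 0.1%. MTS/PMS added for 3 h, A490 read. IC50 from sigmoidal dose-response fit; mean of at least three experiments.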
On the technique in general: Formazan colour is commonly taken as a measure of viable cells.

Experiment [2] concerns HL-60. The experiment is described as follows: Cytotoxicity against human HL60 cell line by MTS assay. Format: functional, cell-based. In short, it runs like this: as §1

As to `CNC(=S)N(C)CCNc1c2ccccc2nc2ccccc12`, the IC50 in experiment [1] is 9.5 µM; in experiment [2], 11.5 µM.

Turning to `CCNC(=O)NCCNC(=O)c1cccc2c(NCCN(C)/C(S)=N/C)c3ccccc3nc12`, the IC50 in experiment [1] and in experiment [2] was greater than 100 µM each time.

With `CCNC(=O)NCCCCNC(=O)c1cccc2c(NCCN(C)/C(S)=N/C)c3ccccc3nc12`, the IC50 in experiment [1] and in experiment [2] was greater than 100 µM in each case.

With `C/N=C(\S)N(C)CCNc1c2ccccc2nc2c(C(=O)NCCNC(=O)Nc3ccccc3)cccc12`, the IC50 was 31.9 µM in experiment [1] and greater than 50 µM in experiment [2].

For `C/N=C(\S)N(C)CCNc1c2ccccc2nc2c(C(=O)NCCCCNC(=O)Nc3ccccc3)cccc12`, the IC50 in experiment [1] turned out to be 3.1 µM; in experiment [2], 0.39 µM.

As for `C/N=C(\S)N(C)CCNc1c2ccccc2nc2c(C(=O)NCCN(C)C)cccc12`, the IC50 in experiment [1] was 2.2 µM; in experiment [2], 1.4 µM.

Consider `C/N=C(\S)N(C)CCNc1c2ccccc2nc2c(C(=O)NCCO)cccc12`, for which the values for the 50% inhibitory concentration (IC50) in experiment [1] and in experiment [2] were 41.1 µM and 27.4 µM, respectively.

`C/N=C(\S)N(C)CCNc1c2ccccc2nc2c(C(=O)NCCOC(C)=O)cccc12`: the IC50 was 17.6 µM in experiment [1] and 29.5 µM in experiment [2].
